Source: ChEMBL document CHEMBL1143822, “Three-dimensional quantitative structure-activity relationship analysis of human CYP51 inhibitors” (Drug Metab Dispos, 2007)

T1: Lanosterol 14-alpha demethylase (Homo sapiens, UniProt Q16850)
T1 sequence (Q16850 whole entry): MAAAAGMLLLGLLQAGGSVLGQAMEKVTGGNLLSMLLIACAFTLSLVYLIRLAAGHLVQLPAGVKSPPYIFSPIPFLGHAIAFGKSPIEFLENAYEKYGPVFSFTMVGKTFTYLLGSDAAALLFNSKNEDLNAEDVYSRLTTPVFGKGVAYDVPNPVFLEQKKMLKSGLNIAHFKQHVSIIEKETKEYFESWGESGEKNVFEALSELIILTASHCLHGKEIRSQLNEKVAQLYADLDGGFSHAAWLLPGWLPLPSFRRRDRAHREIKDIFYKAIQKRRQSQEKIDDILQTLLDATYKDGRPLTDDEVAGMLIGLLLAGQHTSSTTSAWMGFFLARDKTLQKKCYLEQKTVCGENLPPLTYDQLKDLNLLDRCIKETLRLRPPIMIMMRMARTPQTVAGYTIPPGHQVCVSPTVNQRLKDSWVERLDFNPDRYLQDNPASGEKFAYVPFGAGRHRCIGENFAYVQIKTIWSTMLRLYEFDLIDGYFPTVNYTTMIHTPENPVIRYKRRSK

B1: Lanosterol 14-alpha demethylase (Homo sapiens) (protein)
chain: T1 sequence (Q16850 whole entry)

These molecules were tested against T1, Lanosterol 14-alpha demethylase (assay: Binding affinity to human CYP51).

Work on CC(=O)N1CCN(c2ccc(OC[C@H]3CO[C@](Cn4ccnc4)(c4ccc(Cl)cc4Cl)O3)cc2)CC1 [KETOCONAZOLE] yielded a Kd of 8 µM.

Each molecule was assayed against T1, Lanosterol 14-alpha demethylase (assay: Inhibition of human CYP51 expressed in Topp 3 cells by lanosterol demethylase assay).
Assay type: cell-based
Summary of the method: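 0.5 ml phosphate buffer pH 7.4 with KCN, NADPH regenerating system, 60 min at 37 °C. Triene product extracted and quantified by chromatography (ergosterol internal standard). IC50 read from plot of % activity remaining vs concentration.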

First: O=C1C(CC[S+]([O-])c2ccccc2)C(=O)N(c2ccccc2)N1c1ccccc1 (stereo not given) [SULFINPYRAZONE]
Second: Clc1ccccc1C(c1ccccc1)(c1ccccc1)n1ccnc1 [CLOTRIMAZOLE]
The IC50 of the first is higher: over 200 µM for the first, 0.13 µM for the second. The second is the more potent here.

Compared with O=C(N[C@@H](Cc1ccccc1)C(=O)N1CCC(O)CC1)c1cc2cc(F)ccc2[nH]1, O=C(N[C@@H](Cc1ccccc1)C(=O)N1CCC(O)CC1)c1cc2cc(Cl)ccc2[nH]1 is 24-fold lower in IC50: 75 µM for the first, 3.1 µM for the second. The second is the more potent here.

CC(C)CCC[C@@H](C)[C@H]1CC[C@H]2[C@@H]3CC=C4C[C@@H](O)CC[C@]4(C)[C@H]3CC[C@]12C [CHOLESTEROL] and CC(=O)[C@H]1CC[C@H]2[C@@H]3CC=C4C[C@@H](O)CC[C@]4(C)[C@H]3CC[C@]12C [PREGNENOLONE] cannot be ordered by IC50: over 200 µM for the first, over 200 µM for the second.

Compared with CC(C)N1CCN(c2ccc(OC[C@H]3CO[C@](Cn4cncn4)(c4ccc(Cl)cc4Cl)O3)cc2)CC1 [TERCONAZOLE], CC(=O)N1CCN(c2ccc(OC[C@H]3CO[C@](Cn4ccnc4)(c4ccc(Cl)cc4Cl)O3)cc2)CC1 [KETOCONAZOLE] is 16-fold lower in IC50: 3 µM for the first, 0.19 µM for the second. The second is the more potent here.

Compared with CC[C@H](C)C(=O)O[C@H]1C[C@@H](C)C=C2C=C[C@H](C)[C@H](CC[C@@H]3C[C@@H](O)CC(=O)O3)[C@H]21 [LOVASTATIN], CO[C@H]1/C=C/O[C@@]2(C)Oc3c(C)c(O)c4c(O)c(c(/C=N/N5CCN(C)CC5)c(O)c4c3C2=O)NC(=O)/C(C)=C\C=C\[C@H](C)[C@H](O)[C@@H](C)[C@@H](O)[C@@H](C)[C@H](OC(C)=O)[C@@H]1C [RIFAMPIN] is lower in IC50: over 200 µM for the first, 30 µM for the second.

Cn1cc[nH]c1=S [METHIMAZOLE] and c1ccc2[nH]cnc2c1 [BENZIMIDAZOLE] cannot be ordered by IC50: over 200 µM for the first, over 200 µM for the second.

First: Nc1ccc(S(=O)(=O)Nc2ccnn2-c2ccccc2)cc1 [SULFAPHENAZOLE]
Second: c1ccc(-c2ccc(C(c3ccccc3)n3ccnc3)cc2)cc1 (stereo not given) [BIFONAZOLE]
The IC50 of the first is higher: over 200 µM for the first, 0.342 µM for the second. The second is the more potent here.

First: O=C(NC(Cc1ccccc1)C(=O)N1CCC(O)CC1)c1ccc[nH]1 (stereo not given)
Second: O=C(N[C@@H](Cc1ccccc1)C(=O)N1CCC(O)CC1)c1cc2ccccc2[nH]1
The IC50 of the first is higher: over 200 µM for the first, 0.91 µM for the second.

First: O=C(N[C@@H](Cc1ccc(Cl)cc1)C(=O)N1CCC(O)CC1)c1cc2cc(Cl)ccc2[nH]1
Second: O=C(N[C@@H](Cc1ccc(F)cc1)C(=O)N1CCC(O)CC1)c1cc2cc(Cl)ccc2[nH]1
The IC50 of the first is 2.4-fold higher: 9.7 µM for the first, 4 µM for the second. The second is the more potent here.

CCCNC(=O)NS(=O)(=O)c1ccc(Cl)cc1 [CHLORPROPAMIDE] and CCCCNC(=O)NS(=O)(=O)c1ccc(C)cc1 [TOLBUTAMIDE] cannot be ordered by IC50: over 200 µM for the first, over 200 µM for the second.

Going from Cc1ncc([N+](=O)[O-])n1CCO [METRONIDAZOLE] to O=C(N[C@@H](Cc1c[nH]cn1)C(=O)N1CCC(O)CC1)c1cc2cc(Cl)ccc2[nH]1, the IC50 falls from over 200 µM to 1.3 µM. The second is the more potent here.

CC[C@H]1OC(=O)[C@H](C)[C@@H](O[C@H]2C[C@@](C)(OC)[C@@H](O)[C@H](C)O2)[C@H](C)[C@@H](O[C@@H]2O[C@H](C)C[C@H](N(C)C)[C@H]2O)[C@](C)(O)C[C@@H](C)C(=O)[C@H](C)[C@@H](O)[C@]1(C)O [ERYTHROMYCIN] and CC(=O)[C@H]1CC[C@H]2[C@@H]3CCC4=CC(=O)CC[C@]4(C)[C@H]3CC[C@]12C [PROGESTERONE] cannot be ordered by IC50: over 200 µM for the first, over 200 µM for the second.

Going from O=C(N[C@@H](Cc1ccccc1)C(=O)N1CCC(O)CC1)c1cc2c([nH]1)CCCC2 to O=C(N[C@H](Cc1ccccc1)C(=O)N1CCC(O)CC1)c1cc2cc(Cl)ccc2[nH]1, the IC50 falls from over 200 µM to 100 µM.

CCCCC/C=C\C/C=C\C/C=C\C/C=C\CCCC(=O)O [ARACHIDONIC ACID] and CCCCC/C=C\C/C=C\C/C=C\C/C=C\CCCC(=O)NCCO [ANANDAMIDE] cannot be ordered by IC50: over 200 µM for the first, over 200 µM for the second.

Compared with O=C(NC(Cc1ccccc1)C(=O)O)c1cc2cc(Cl)ccc2[nH]1 (stereo not given), O=C(N[C@@H](Cc1ccccc1Cl)C(=O)N1CCC(O)CC1)c1cc2cc(Cl)ccc2[nH]1 [ANALOGUE A] is lower in IC50: over 200 µM for the first, 0.3 µM for the second.

Compared with COC1=CC(=O)C[C@@H](C)[C@]12Oc1c(Cl)c(OC)cc(OC)c1C2=O [GRISEOFULVIN], CCC(C)n1ncn(-c2ccc(N3CCN(c4ccc(OCC5COC(Cn6cncn6)(c6ccc(Cl)cc6Cl)O5)cc4)CC3)cc2)c1=O (stereo not given) [ITRACONAZOLE] is 14-fold lower in IC50: 50 µM for the first, 3.6 µM for the second. The second is the more potent here.

Compared with O=C(NC1(C(=O)N2CCC(O)CC2)CCCC1)c1cc2cc(Cl)ccc2[nH]1, O=C(N[C@@H](Cc1cccnc1)C(=O)N1CCC(O)CC1)c1cc2cc(Cl)ccc2[nH]1 is 3.8-fold lower in IC50: 100 µM for the first, 26 µM for the second. The second is the more potent here.

Clc1ccc(C2(Cn3cncn3)OCCO2)c(Cl)c1 [AZACONAZOLE] and OC(c1ccccc1)(c1cncnc1)c1ccc(Cl)cc1Cl (stereo not given) [TRIARIMOL] cannot be ordered by IC50: over 10 µM for the first, over 10 µM for the second.

First: Clc1ccc(COC(Cn2ccnc2)c2ccc(Cl)cc2Cl)c(Cl)c1 (stereo not given) [MICONAZOLE]
Second: Clc1ccc(COC(Cn2ccnc2)c2ccc(Cl)cc2Cl)cc1 (stereo not given) [ECONAZOLE]
The IC50 of the first is 4-fold higher: 0.2 µM for the first, 0.05 µM for the second. The second is the more potent here.

Compared with Cc1cccc(N(C)C(=S)Oc2ccc3ccccc3c2)c1 [TOLNAFTATE], COc1ccc(C[C@H](NC(=O)c2cc3cc(Cl)ccc3[nH]2)C(=O)N2CCC(O)CC2)cc1 is 11-fold lower in IC50: 50 µM for the first, 4.5 µM for the second. The second is the more potent here.

Going from C[C@]12CC[C@H]3[C@@H](CCC4=CC(=O)CC[C@@]43C)[C@@H]1CC[C@@H]2O [TESTOSTERONE] to O=C(N[C@@H](Cc1ccccc1F)C(=O)N1CCC(O)CC1)c1cc2cc(Cl)ccc2[nH]1, the IC50 falls from 50 µM to 0.8 µM (62-fold). The second is the more potent here.

With O=C(N[C@@H](Cc1ccc(O)cc1)C(=O)N1CCC(O)CC1)c1cc2cc(Cl)ccc2[nH]1 the IC50 was 2.5 µM.

The molecules below were run on CC(C)=CCC[C@@H](C)[C@H]1CC[C@@]2(C)C3=C(CC[C@]12C)[C@@]1(C)CC[C@H](O)C(C)(C)[C@@H]1CC3 (assay: Binding affinity to human reconstituted CYP51).

B1 gave a Km of 30 µM.
